ChEMBL document CHEMBL4145534, “Computer-aided insights into receptor-ligand interaction for novel 5-arylhydantoin derivatives as serotonin 5-HT7 receptor agents with antidepressant activity” (Eur J Med Chem, 2018)

What was measured:
[1] = biological target: T1, 5-hydroxytryptamine receptor 1A (Homo sapiens, UniProt P08908); experiment: Displacement of [3H]-8-OH-DPAT from human 5HT1AR expressed in HEK293 cell membranes after 1 hr by Microbeta scintillation counting method
T1 sequence (P08908 whole entry): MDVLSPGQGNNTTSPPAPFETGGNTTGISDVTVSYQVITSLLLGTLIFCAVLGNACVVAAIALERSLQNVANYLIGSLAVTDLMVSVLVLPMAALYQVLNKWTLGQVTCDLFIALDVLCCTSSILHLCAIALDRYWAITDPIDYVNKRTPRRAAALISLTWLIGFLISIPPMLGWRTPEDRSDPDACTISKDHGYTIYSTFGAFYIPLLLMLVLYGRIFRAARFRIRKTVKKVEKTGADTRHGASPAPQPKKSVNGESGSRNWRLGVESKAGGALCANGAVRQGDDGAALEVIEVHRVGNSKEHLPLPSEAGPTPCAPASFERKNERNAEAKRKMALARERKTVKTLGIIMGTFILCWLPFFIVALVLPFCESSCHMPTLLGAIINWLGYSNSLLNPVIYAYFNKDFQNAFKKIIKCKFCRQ

D(2) dopamine receptor = D(2) dopamine receptor (Homo sapiens, UniProt P14416); experiment: Displacement of [3H]-raclopride from human D2L receptor expressed in HEK293 cell membranes after 1 hr by Microbeta scintillation counting method
[2] = biological target: 5-hydroxytryptamine receptor 7 (Homo sapiens, UniProt P34969); experiment: Displacement of [3H]-5-CT from human 5HT7BR expressed in HEK293 cell membranes after 1 hr by Microbeta scintillation counting method
[3] = biological target: T2, Adrenergic receptor alpha-1 (Rattus norvegicus, UniProt P15823+P23944+P43140); experiment: Displacement of [3H]-prazosin from alpha1-adrenergic receptor in rat brain cortex after 30 mins by Microbeta scintillation counting method
T2 sequence (P15823 whole entry): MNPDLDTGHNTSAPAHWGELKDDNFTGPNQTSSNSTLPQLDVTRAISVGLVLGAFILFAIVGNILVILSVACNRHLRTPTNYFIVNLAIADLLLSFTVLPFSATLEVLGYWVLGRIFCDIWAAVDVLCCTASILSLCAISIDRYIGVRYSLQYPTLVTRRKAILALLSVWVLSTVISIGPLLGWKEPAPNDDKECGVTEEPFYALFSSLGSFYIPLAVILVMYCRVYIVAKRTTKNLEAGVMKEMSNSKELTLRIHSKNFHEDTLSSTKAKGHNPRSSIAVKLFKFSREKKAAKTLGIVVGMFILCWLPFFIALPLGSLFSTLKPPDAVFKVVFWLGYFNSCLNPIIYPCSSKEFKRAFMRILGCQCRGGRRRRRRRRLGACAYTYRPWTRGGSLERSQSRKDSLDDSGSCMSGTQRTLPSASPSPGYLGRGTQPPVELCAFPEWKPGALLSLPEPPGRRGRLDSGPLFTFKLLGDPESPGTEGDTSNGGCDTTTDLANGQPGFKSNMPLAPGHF
T2 sequence (P23944 whole entry): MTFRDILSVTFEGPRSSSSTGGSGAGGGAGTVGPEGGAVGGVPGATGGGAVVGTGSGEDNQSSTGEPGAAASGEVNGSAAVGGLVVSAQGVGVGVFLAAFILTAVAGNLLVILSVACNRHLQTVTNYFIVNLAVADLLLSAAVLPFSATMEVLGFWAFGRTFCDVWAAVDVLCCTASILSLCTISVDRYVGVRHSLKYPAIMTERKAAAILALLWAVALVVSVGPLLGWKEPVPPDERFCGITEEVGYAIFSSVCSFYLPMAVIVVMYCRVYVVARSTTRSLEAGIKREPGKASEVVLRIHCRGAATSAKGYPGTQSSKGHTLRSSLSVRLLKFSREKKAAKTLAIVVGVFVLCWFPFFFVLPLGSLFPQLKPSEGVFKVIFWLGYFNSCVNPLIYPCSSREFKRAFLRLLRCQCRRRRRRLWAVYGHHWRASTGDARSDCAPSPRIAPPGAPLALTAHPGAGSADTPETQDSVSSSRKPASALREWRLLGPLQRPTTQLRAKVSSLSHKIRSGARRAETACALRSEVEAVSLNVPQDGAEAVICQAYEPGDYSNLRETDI
T2 sequence (P43140 whole entry): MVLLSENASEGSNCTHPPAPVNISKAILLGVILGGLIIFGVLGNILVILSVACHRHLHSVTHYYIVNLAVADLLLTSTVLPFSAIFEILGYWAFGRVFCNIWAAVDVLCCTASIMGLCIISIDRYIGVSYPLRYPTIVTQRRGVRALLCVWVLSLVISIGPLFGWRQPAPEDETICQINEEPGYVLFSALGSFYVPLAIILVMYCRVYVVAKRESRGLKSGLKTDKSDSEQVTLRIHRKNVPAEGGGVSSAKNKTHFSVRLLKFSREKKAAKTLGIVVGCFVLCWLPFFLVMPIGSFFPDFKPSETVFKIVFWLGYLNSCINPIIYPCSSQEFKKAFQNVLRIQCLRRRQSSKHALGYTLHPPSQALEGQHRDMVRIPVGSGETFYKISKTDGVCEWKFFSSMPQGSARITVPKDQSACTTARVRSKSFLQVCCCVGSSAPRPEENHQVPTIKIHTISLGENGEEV

[4] = biological target: Beta-1 adrenergic receptor (Rattus norvegicus, UniProt P18090); experiment: Displacement of [3H]-CGP-12177 from beta1-adrenergic receptor in rat brain cortex after 1 hr by Microbeta scintillation counting method
Mus musculus [5] = experiment: Antidepressant like activity in Swiss albino mouse assessed as immobility time at 5 mg/kg, ip administered 60 mins prior to test and measured last 4 mins of 6 mins test by forced swimming test (reference value: 159.78 to 183.56 secs); format: functional
Mus musculus [6] = experiment: Antidepressant like activity in Swiss albino mouse assessed as immobility time at 10 mg/kg, ip administered 60 mins prior to test and measured last 4 mins of 6 mins test by forced swimming test (reference value: 159.78 to 183.56 secs); format: functional
Mus musculus [7] = experiment: Antidepressant like activity in Swiss albino mouse assessed as immobility time at 20 mg/kg, ip administered 60 mins prior to test and measured last 4 mins of 6 mins test by forced swimming test (reference value: 159.78 to 183.56 secs); format: functional
Mus musculus [8] = experiment: Anxiolytic-like activity in Swiss albino mouse assessed as number of punished crossings at 5 mg/kg, ip administered 60 mins prior to test and measured post 3 secs of electric shock by four-plate test (reference value: 3.8 to 4 /min); format: functional
Mus musculus [9] = experiment: Anxiolytic-like activity in Swiss albino mouse assessed as number of punished crossings at 10 mg/kg, ip administered 60 mins prior to test and measured post 3 secs of electric shock by four-plate test (reference value: 3.8 to 4 /min); format: functional
Mus musculus [10] = experiment: Anxiolytic-like activity in Swiss albino mouse assessed as number of punished crossings at 20 mg/kg, ip administered 60 mins prior to test and measured post 3 secs of electric shock by four-plate test (reference value: 3.8 to 4 /min); format: functional
Mus musculus [11] = experiment: Effect on spontaneous locomotor activity in Swiss albino mouse at 10 mg/kg, ip administered 60 mins prior to test and measured for 3 to 6 mins; format: ADME, organism-based; settings: in vivo
How it was run: (§1)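 Male Swiss Albino mice given compound or vehicle (1% Tween 80, 10 ml/kg) i.p. 60 min before test. Each mouse placed alone in a cage for 30 min habituation. Ambulation (photobeam channel crossings) then recorded over a 3–6 min session. Means ± SEM.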

Mus musculus [12] = experiment: Effect on spontaneous locomotor activity in Swiss albino mouse at 20 mg/kg, ip administered 60 mins prior to test and measured for 3 to 6 mins; format: ADME, organism-based; settings: in vivo; how it was run: as §1
[13] = biological target: T3, Adrenergic receptor alpha-2 (Rattus norvegicus, UniProt P22086+P19328+P22909); experiment: Displacement of [3H]-clonidine from alpha2-adrenergic receptor in rat brain cortex after 30 mins by Microbeta scintillation counting method
T3 sequence (P22086 whole entry): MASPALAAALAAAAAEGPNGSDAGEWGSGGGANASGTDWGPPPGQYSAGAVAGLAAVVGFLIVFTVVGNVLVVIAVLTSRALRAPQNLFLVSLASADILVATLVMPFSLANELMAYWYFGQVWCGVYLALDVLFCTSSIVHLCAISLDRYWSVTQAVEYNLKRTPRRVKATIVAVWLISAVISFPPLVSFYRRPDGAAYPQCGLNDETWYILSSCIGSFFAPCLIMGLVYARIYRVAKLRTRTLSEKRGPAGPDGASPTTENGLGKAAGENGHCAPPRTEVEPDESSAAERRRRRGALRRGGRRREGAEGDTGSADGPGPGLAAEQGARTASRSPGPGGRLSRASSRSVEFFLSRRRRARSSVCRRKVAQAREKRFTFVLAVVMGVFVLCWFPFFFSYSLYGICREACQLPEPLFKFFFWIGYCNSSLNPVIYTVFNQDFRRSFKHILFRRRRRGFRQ
T3 sequence (P19328 whole entry): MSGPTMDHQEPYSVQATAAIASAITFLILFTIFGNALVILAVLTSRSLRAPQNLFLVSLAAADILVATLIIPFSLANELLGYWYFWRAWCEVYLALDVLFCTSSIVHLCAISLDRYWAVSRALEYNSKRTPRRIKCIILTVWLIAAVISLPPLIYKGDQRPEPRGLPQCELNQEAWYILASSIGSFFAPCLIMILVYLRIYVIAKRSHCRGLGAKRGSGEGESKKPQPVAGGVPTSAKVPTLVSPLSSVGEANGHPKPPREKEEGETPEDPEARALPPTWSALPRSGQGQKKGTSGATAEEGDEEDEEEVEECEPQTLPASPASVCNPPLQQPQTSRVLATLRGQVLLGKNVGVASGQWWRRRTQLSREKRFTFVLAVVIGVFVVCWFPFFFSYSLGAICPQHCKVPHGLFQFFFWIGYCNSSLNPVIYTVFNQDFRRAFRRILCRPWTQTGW
T3 sequence (P22909 whole entry): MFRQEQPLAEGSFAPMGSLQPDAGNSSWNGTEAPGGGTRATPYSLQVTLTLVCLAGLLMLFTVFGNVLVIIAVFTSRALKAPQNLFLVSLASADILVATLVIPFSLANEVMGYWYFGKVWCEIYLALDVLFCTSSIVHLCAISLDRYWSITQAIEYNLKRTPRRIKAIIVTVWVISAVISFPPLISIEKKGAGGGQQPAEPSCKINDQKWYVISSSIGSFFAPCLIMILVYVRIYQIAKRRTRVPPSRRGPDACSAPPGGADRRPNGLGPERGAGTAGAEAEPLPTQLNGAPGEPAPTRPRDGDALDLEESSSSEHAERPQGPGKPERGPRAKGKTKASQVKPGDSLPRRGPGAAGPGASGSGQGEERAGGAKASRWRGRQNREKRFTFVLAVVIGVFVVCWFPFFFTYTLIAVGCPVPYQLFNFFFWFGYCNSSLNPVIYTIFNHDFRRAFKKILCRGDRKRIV

Chain of D(2) dopamine receptor (P14416 whole entry): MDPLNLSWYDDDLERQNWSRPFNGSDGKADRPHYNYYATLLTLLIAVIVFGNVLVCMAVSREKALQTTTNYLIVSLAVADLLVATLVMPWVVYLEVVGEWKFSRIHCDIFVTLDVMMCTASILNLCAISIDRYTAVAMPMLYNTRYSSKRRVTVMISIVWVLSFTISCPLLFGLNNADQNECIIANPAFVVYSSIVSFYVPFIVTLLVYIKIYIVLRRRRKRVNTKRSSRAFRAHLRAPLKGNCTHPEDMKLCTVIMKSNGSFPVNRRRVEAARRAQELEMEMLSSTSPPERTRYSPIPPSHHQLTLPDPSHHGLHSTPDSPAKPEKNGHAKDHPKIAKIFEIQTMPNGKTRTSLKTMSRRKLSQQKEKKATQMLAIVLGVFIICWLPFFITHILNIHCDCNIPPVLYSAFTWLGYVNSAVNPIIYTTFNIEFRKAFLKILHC
Chain of 5-hydroxytryptamine receptor 7 (P34969 whole entry): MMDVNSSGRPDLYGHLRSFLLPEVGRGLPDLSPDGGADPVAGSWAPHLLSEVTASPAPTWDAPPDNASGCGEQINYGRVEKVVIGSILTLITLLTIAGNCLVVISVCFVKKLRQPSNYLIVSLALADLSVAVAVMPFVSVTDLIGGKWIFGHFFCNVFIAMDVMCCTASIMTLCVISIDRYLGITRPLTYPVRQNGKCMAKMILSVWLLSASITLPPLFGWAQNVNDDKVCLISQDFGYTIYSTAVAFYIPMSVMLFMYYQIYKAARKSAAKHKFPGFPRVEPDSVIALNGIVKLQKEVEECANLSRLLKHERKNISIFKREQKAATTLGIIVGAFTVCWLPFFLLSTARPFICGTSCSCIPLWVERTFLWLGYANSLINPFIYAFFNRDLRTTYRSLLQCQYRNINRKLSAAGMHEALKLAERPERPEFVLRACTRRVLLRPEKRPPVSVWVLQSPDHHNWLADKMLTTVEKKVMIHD
Chain of Beta-1 adrenergic receptor (P18090 whole entry): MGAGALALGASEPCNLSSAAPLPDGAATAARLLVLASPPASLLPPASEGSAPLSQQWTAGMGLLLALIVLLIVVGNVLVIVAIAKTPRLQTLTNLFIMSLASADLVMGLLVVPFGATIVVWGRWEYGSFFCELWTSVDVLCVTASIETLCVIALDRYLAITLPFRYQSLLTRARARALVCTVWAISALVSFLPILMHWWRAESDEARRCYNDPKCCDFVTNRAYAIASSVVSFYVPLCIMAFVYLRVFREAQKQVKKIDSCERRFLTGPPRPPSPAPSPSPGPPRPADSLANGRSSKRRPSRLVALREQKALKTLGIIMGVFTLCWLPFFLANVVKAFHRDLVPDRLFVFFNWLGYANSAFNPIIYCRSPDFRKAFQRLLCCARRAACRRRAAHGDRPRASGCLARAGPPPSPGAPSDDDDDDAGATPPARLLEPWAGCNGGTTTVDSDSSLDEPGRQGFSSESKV

| Compound | Ki [1] | Ki (D(2) dopamine receptor) | Ki [2] | Ki [3] | Ki [4] | Time (Mus musculus [5]) | Time (Mus musculus [6]) | Time (Mus musculus [7]) | Activity (Mus musculus [8]) | Activity (Mus musculus [9]) | Activity (Mus musculus [10]) | Activity (Mus musculus [11]) | Activity (Mus musculus [12]) | Ki [13] |
| --- | --- | --- | --- | --- | --- | --- | --- | --- | --- | --- | --- | --- | --- | --- |
| COc1ccc(C2(C)NC(=O)N(CC(O)CN3CCN(c4ccccc4C#N)CC3)C2=O)cc1 (racemic) | 0.219 µM | – | – | – | – | – | – | – | – | – | – | – | – | – |
| COc1ccccc1N1CCN(CC(O)CN2C(=O)NC(C)(c3ccccc3)C2=O)CC1.Cl (racemic) | 0.421 µM | 1.03 µM | 0.01 µM | 0.308 µM | > 10 µM | 182.89 s | 121.38 s | 66.11 s | 3 min⁻¹ | 4.7 min⁻¹ | 4.3 min⁻¹ | Non-Toxic | Non-Toxic | – |
| N#Cc1ccccc1N1CCN(CC(O)CN2C(=O)NC(c3ccccc3)(c3ccccc3)C2=O)CC1 (racemic) | 0.341 µM | 0.534 µM | 1.2 µM | – | – | – | – | – | – | – | – | – | – | – |
| COc1ccccc1N1CCN(CC(O)CN2C(=O)NC(C)(c3ccc(Cl)cc3)C2=O)CC1.Cl (racemic) | 0.109 µM | 0.366 µM | 0.02 µM | 0.268 µM | – | – | – | – | – | – | – | – | – | > 10 µM |
